# p97 inhibitor: inhibitors of human p97 ATPase, primary screen, biochemical; Transitional endoplasmic reticulum ATPase (Homo sapiens), P55072; recombinant p97 ATPase, Kinase-Glo ATP luminescence, 3 h; inhibition, % at 8 µM; hit rate 0.42% among 220,000; AID 1481, 2009; in the data active = inhibition above about 15%;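 also: 0% = DMSO vehicle and 100% = wells lacking enzyme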
# TNAP inh no acc: human TNAP enzyme inhibitors, primary screen, biochemical, luminescent, no phosphate acceptor, uHTS; hit rate 0.26% among 200,000; Alkaline phosphatase, tissue-nonspecific isozyme (Homo sapiens), P05186; AID 1012, 2008; inhibition, % at 20 µM; purified TNAP, CDP-star luminescence, 30 min;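 active = tissue-nonspecific alkaline phosphatase inhibition above about 50% at 20 µM in the single-dose screen, limit read from the data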;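 also: 0% = DMSO negative control and 100% = EDTA positive control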
# DTT redox prof: compounds producing H2O2 with reducing agent – biochemical, NIH compound library profiling, artefact control for MLSCN library redox annotation, primary screen. DTT-dependent redox cycling H2O2, phenol red/HRP absorbance; 100% = 100 µM peroxide control, 0% = buffer. activation, % at 10 µM. hit rate 0.03% among 200,000. AID 878, 2007;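 active = activation of at least 50% relative to the plate's high and low controls in the primary single-dose screen; inactive = activation below 50%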;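 also: compound incubated with DTT at 0.8 mM final as the reducing agent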
# TNAP act hi DEA: TNAP activators at high phosphate acceptor level, primary screen, biochemical, luminescence, uHTS; Alkaline phosphatase, tissue-nonspecific isozyme (Homo sapiens), P05186; purified TNAP, CDP-star luminescence, 1 M DEA, 30 min; stronger effect = higher value; 0 = EDTA background, 1 = DMSO-only activity; activation factor at 20 µM; 200,000 tested, under 10 active; AID 1136, 2008;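 active = activation factor at least 2 at 20 µM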
#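 Control set: EDTA negative control, DMSO positive control / Assay system: human TNAP / Quantity: TNAP 1/800 final / Evaluation: TNAP activation factor scaled between EDTA and DMSO control wells / Measured by: luminescent substrate turnover signal / Compound dosing: one dose, 20 µM / Times: 30 min enzyme reaction at room temperature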
# PERK inh: block of dimerizer-induced PERK translation repression, primary screen, PERK inhibitor project, CHO PERK-DD cells, SEAP luminescence, HTS; Eukaryotic translation initiation factor 2-alpha kinase 3 (Homo sapiens), Q9NZJ5; hit rate 0.17% among 220,000; AID 1416, 2008; inhibition, % at 5.6 µM; CHO PERK-DD fusion, SEAP luminescence translation reporter;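 active = inhibition above the mean inhibition of all tested compounds plus 3 SD, set separately per screening campaign, cut at about 2.9% in these data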;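 also: PERK kinase domain activated by AP20187 dimerizer at 100 nM; 0% = DMSO with dimerizer and 100% = rapamycin at 8.4 µM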
# Target sequence (Q9NZJ5 whole entry, looked up, the tested form may be a part): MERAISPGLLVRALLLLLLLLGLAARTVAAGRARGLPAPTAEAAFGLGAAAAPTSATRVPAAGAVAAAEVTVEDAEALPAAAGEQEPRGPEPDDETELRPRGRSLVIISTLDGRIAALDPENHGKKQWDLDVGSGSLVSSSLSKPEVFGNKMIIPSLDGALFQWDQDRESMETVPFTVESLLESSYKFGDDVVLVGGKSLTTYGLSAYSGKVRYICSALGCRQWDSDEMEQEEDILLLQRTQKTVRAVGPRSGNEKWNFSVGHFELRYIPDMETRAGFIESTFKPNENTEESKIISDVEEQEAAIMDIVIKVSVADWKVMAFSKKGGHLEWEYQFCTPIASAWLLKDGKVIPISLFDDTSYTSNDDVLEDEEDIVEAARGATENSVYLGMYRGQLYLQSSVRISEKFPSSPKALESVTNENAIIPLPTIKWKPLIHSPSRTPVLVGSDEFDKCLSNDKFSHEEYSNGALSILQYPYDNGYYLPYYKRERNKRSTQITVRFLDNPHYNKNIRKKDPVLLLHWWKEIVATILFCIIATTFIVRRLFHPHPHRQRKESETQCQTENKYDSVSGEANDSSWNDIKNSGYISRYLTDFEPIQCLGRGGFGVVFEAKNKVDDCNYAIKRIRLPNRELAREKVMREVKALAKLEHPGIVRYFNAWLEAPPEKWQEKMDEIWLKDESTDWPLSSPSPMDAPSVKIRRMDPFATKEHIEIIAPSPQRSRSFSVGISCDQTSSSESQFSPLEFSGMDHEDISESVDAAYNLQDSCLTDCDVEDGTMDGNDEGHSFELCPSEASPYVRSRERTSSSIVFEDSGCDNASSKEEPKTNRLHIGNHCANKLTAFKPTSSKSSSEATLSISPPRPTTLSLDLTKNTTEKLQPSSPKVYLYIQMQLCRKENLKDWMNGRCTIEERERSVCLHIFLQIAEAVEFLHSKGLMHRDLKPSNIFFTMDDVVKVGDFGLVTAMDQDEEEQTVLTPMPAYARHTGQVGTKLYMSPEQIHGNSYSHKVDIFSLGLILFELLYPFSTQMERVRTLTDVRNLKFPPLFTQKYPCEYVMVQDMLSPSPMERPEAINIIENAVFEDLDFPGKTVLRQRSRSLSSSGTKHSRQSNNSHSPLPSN
# TNAP inh hi DEA: human TNAP enzyme inhibitors, primary screen, biochemical, luminescent, high phosphate acceptor level, uHTS. purified TNAP, CDP-star luminescence, 1 M DEA. inhibition, % at 20 µM. hit rate 0.03% among 200,000. AID 1135, 2008;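 active = over 50% inhibition of tissue-nonspecific alkaline phosphatase at 20 µM in the single-dose screen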;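 also: plate controls were DMSO wells for no effect and EDTA-quenched wells as full inhibition for full effect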
# p97 confirm: p97 ATPase inhibitors, retest, confirmation, biochemical. inhibition, % at 8 µM. hit rate 44% among 760. shares compounds with p97 inhibitor. AID 1517, 2009. recombinant p97 ATPase, Kinase-Glo ATP luminescence;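 active = percent inhibition of p97 ATPase above a set limit, the primary screen's mean plus 3 SD, cut at about 15% in these data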;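 also: 0% = DMSO wells and 100% = wells lacking p97 protein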
# * marks the source's active call; other numbers are inactive results; . = not tested or not shown. In the library only some 0.86% were active in any assay of this set; here they are far more common.
SMILES,p97 inhibitor,TNAP inh no acc,DTT redox prof,TNAP act hi DEA,PERK inh,TNAP inh hi DEA,p97 confirm
COc1ccc(/C=N/Nc2nnc(-c3ccccc3)c(=O)[nH]2)cc1,17*,-52,0,1,-1,-1,38*
CCCCOc1ccccc1NC(=O)c1scc2c1OCCO2,16*,-4,0,1,0,-2,20*
O=C(Nc1ccc2c(c1)OCO2)c1n[nH]c(=O)c2ccccc12,8,.,.,.,0,.,.
C=CCNC(=O)C(C#N)c1nc2ccccc2nc1N1CCCCCC1 (stereo not given),21*,2,-3,1,0,-1,-2
O=c1c2c3nc4ccccc4nc3n(Cc3ccccc3)c2ncn1Cc1ccco1,16*,-1,2,1,0,1,34*
CC(C)(C)C(=O)Nc1sc(-c2ccccc2)cc1C(=O)O,18*,.,.,.,1,.,3
CCc1nnc(NC(=O)C2CCCN2C(=O)Nc2ccccc2)s1 (stereo not given),0,-7,-1,1,1,-2,.
O=C(NC(=S)NCC1CCCO1)c1ccc([N+](=O)[O-])cc1 (stereo not given),0,-5,0,1,0,-1,.
CCOC(=O)C1=C(Nc2ccccc2)OCC1=O,3,-8,2,1,1,-4,.
CC1CC(=O)c2c(cc3c(-c4c(O)cc(O)c5c(O)c6c(cc45)OC(C)CC6=O)c(O)cc(O)c3c2O)O1 (stereo not given),56*,17,2,0.9,2,14,49*
Nc1nc(N)c2cc(Sc3ccc4ccccc4c3)ccc2n1,15*,.,.,.,-2,.,24*
CCc1ccccc1NC(=S)N(CCN1CCOCC1)Cc1ccccc1F,-6,-5,-3,1,0,-2,.
COc1cc2cccc(OC)c(=O)c2c(O)c1OC,9,11,0,1,0,1,.
CCCC(=O)N(c1ccc(OCC)cc1)C1C=CS(=O)(=O)C1 (stereo not given),1,-12,-1,1,1,-4,.
Nc1nnnn1CC(=O)OCc1cccc(Br)c1,1,-8,-1,1,1,0,.
Cc1[nH]c2ccccc2c1/C=N/NC(=O)c1cccs1,16*,-4,0,1,0,-3,22*
CCn1nc([N+](=O)[O-])c(C(C#N)c2nc3cc(C(F)(F)F)ccc3s2)c(Cl)c1=O (stereo not given),35*,35,0,0.7,-1,35,42*
COc1c(Cl)cc(Br)c(OC)c1C(=O)NC(=O)Nc1nc(C)cc(C)n1,-8,.,.,.,1,.,.
Cc1[nH]c2ccccc2c1C(=O)CCl,36*,-6,-1,1,1,-4,37*
Cc1ccc2oc(-c3ccccc3C(=O)O)cc(=O)c2c1,4,-13,-2,1.1,0,-9,.
CC(=O)N(C(C)=O)c1nc(-c2ccccc2)cn1/N=C/c1cccc([N+](=O)[O-])c1,18*,.,.,.,0,.,24*
NCc1nc(-c2ccc(Cl)cc2)no1,-1,-10,0,1,0,-2,.
CC(C)C(=O)NNc1ccccc1,0,-5,-1,1,2,-3,.
Cc1c(Br)c(C(F)(F)F)nn1CC(=O)NCCCn1ccnc1,-3,-8,0,1.1,0,-6,.
Cc1[nH]c2ccccc2c1/C=N/NC(=O)c1cc(C(C)C)[nH]n1,17*,.,.,.,1,.,17*
SMILES,p97 inhibitor,TNAP inh no acc,DTT redox prof,TNAP act hi DEA,PERK inh,TNAP inh hi DEA,p97 confirm
O=C1NCCCCC1NC1CC(=O)N(c2ccccc2)C1=O (stereo not given),17*,-7,-1,1.1,2,-8,9
N#CC(c1nc2ccccc2nc1N1CCCC1)S(=O)(=O)c1ccccc1 (stereo not given),17*,-6,0,1,0,-4,4
COc1ccc2c(c1)c(C(=O)CN1CCOCC1)c(C)n2C,-4,-14,0,1.1,-1,-8,.
COc1ccccc1Nc1nc2nonc2[nH]c1=O,2,-11,0,1.1,2,-5,.
O=C(NCCCO)Nc1ccc2nc(-c3ccco3)c(-c3ccco3)nc2c1,25*,20,1,0.9,1,13,23*
O=C(NNc1cc(N2CCOCC2)nc(N2CCOCC2)n1)c1ccc([N+](=O)[O-])cc1,22*,11,-1,0.9,-1,9,7
CCn1nc(CC(=O)Nc2nnc(CC(=O)N3CCCC3)s2)c2ccccc2c1=O,6,1,0,1.1,2,-7,.
Cc1cc(C)c2nc(C(F)(F)F)nc(NCCCN3CCOCC3)c2c1,-3,-10,0,1,-2,-1,.
CC(C)c1ccc(-c2nn(-c3ccccc3)cc2C2C(C#N)=C(N)OC3=C2C(=O)CC(C)(C)C3)cc1 (stereo not given),-2,-8,10,1,-1,-2,.
CN(C)S(=O)(=O)c1cccc(NC(=S)Nc2cccc3cnccc23)c1,28*,.,.,.,1,.,14
CCOC(=O)C(C)Oc1cccc2c(=O)n(CC(=O)Nc3ccc4c(c3)OCCO4)ccc12 (stereo not given),35*,16,1,1,1,-5,8
O=C(Nc1ccc2nc(-c3ccco3)c(-c3ccco3)nc2c1)NC1CC1,31*,4,0,0.9,0,12,24*
O=c1c2ccccc2nc2c3ccccc3c(Cl)nn12,21*,-6,0,1,1,-4,25*
CCOC(=O)c1ccc(N(C(=O)c2cnccn2)C(C(=O)NC2CCCCC2)c2cn(C)nc2C)cc1 (stereo not given),22*,0,2,1.1,1,-7,9
Cn1cccc1CC(=O)NNC(=O)Nc1ccc(Cl)cc1,19*,3,0,1,0,3,7
CC(/C=N/NC(=O)c1nn(C)c(C)c1Br)=C\c1ccccc1,3,-9,0,1.1,0,-5,.
CC[n+]1c(/C=C/N(C)c2ccccc2)oc2ccc(Cl)cc21,0,-6,0,1,0,1,.
CCOC(=O)CC(C#N)c1c[nH]c2ccccc12 (stereo not given),16*,-16,1,1,0,-5,9

# Assay outcomes (PubChem)
